Assay results of several laboratories.
Lines come from different studies, so protocols differ.
Target: Serine/threonine-protein kinase tousled-like 1 (TLK1, Homo sapiens, UniProt Q9UKI8)
Residues used in one study (Q9UKI8 1-766): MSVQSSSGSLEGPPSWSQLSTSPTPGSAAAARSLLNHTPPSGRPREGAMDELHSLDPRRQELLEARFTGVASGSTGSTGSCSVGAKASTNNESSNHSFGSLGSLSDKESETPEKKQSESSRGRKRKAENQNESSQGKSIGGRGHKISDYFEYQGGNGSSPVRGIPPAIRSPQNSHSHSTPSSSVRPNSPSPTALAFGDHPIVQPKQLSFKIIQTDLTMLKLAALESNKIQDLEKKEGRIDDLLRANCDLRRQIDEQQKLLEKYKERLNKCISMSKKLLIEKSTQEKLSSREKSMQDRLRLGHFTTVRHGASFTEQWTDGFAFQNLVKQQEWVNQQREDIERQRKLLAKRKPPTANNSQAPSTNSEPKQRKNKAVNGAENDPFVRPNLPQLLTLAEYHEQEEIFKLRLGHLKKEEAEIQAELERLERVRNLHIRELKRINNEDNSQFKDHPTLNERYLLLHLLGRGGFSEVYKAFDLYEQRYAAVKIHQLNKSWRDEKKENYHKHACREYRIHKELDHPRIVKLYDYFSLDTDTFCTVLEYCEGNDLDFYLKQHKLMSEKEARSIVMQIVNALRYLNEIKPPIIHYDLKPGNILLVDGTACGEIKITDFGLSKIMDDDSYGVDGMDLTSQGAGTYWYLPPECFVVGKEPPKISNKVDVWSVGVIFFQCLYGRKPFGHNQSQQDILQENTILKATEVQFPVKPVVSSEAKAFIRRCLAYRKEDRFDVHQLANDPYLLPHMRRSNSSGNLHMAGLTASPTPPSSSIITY

Structure (SMILES)	assay	conditions	measurement	result
CC(C)(C)c1nc2c(s1)c1nc(N)ncc1c1ccc(NS(=O)(=O)c3c(F)cccc3F)c(F)c12	enzyme activity, inhibitor, radiometric	1 µM	remaining activity	92%
Cc1sc(C(=O)NC2COC2)cc1-n1cc(NC(=O)Nc2c(F)cccc2Cl)cn1	enzyme activity, inhibitor	10 µM	remaining activity	105%
Cc1ccc(C(=O)NCc2ccsc2)cc1C#Cc1cn(C(C)C)c2ncnc(N)c12	enzyme activity, inhibitor	1 µM	activity vs control	80%
Cc1ccc(NC(=O)c2ccc(C)c(C(F)(F)F)c2)cc1C#Cc1nn(C2CCC(O)CC2)c2ncnc(N)c12 (stereo not shown)	cell-free assay	10 µM	remaining signal	95%
Cc1cnc(NC2CCOCC2)nc1-n1cnc(C(=O)NC(CN)c2cc(F)cc(Cl)c2)c1 (stereo not shown)	enzyme activity, inhibitor, radiometric	1 µM	remaining activity	99%
O=C(Nc1cnn(-c2csc(C(=O)NC3COC3)c2)c1)Nc1c(F)cccc1Cl	enzyme activity, inhibitor	5 µM	remaining activity	53.4%
CC(C)(C)c1nc(-c2cccc(NS(=O)(=O)c3c(F)cccc3F)c2F)c(-c2ccnc(N)n2)s1	enzyme activity, inhibitor, radiometric	1 µM	remaining activity	108%
CC(C)(O)[C@H]1CC[C@H](Nc2ccc3ncc(-c4cccc(C(F)(F)F)c4)n3n2)CC1	enzyme activity, inhibitor	1 µM	remaining activity	94.2%
O=C(N1CCS(=O)(=O)CC1)N1C[C@H](c2ccc(OC(F)(F)F)cc2)C[C@H](c2nc(C3CC3)no2)C1	cell-free assay, competition with immobilised ligand	1 µM	remaining binding	94%
CN1CC(Oc2cnc(C#N)cc2-c2ccn3nc(NC(=O)C4CC4)cc3c2)C1	enzyme activity, inhibitor	1 µM	inhibition	-13%
COc1cc(Cl)c(C(=O)N[C@@H](CN[C@H]2CC[C@@H](N)CC2)Cc2ccc(C#N)cc2)cc1-c1ccc(CN[C@H](C)c2ccc(C)cc2)o1	enzyme activity, inhibitor	1 µM	remaining activity	94%
C[C@@H](c1cccc(C#N)c1)n1cc(Cl)cc(C(N)=O)c1=N	cell-free assay, competition with immobilised ligand	1 µM	remaining binding	100%
COc1cc(/C=C/C(=O)CC(=O)/C=C/c2ccc(O)c(OC)c2)ccc1O	enzyme activity, inhibitor	1 µM	activity vs control	128%
Cc1cc(NC(=O)c2cccc3cc(-c4cccc5[nH]nc(N)c45)ccc23)ccc1F	enzyme activity, inhibitor	0.1 µM	activity vs control	88%
COc1ccc2c(O[C@@H]3C[C@H]4C(=O)N[C@]5(C(=O)O)CC5/C=C\CCCCC[C@H](NC(=O)OC5CCCC5)C(=O)N4C3)cc(-c3csc(NC(=O)C(C)C)n3)nc2c1C (stereo partly shown)	cell-free assay, competition with immobilised ligand	1 µM	remaining binding	100%
Cc1ccc(C(=O)Nc2ccc(CN3CCN(C)CC3)c(C(F)(F)F)c2)cc1C#Cc1cnc2cccnn12	enzyme activity, inhibitor	23.5 nM	remaining activity	100%
Nc1ncnc2occ(-c3ccc(NC(=O)Nc4cc(C(F)(F)F)ccc4F)cc3)c12	cell-free assay, inhibitor	20 µM	remaining signal	39%
C[C@H](c1ccnc(Nc2nc3ccc(-c4cc(N(C)C)ncn4)cc3[nH]2)c1)N1CCN(C(=O)CC(F)(F)F)CC1	cell-free assay, competition with immobilised ligand	0.1 µM	remaining binding	76%
COc1cc(Nc2cnc(C#N)c(O[C@H](C)CN(C)C)n2)ncc1-c1cnn(C)c1	enzyme activity, inhibitor, radiometric	10 µM	remaining activity	93%
